PubChem BioAssay AID493082 (Broad Institute, 2011)
Inconclusive results are not listed. Active and inactive are the calls of the source.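 The calls were made as follows: active = compounds whose fitted half-maximal growth inhibition concentration is at most ten times the top valid dose; inconclusive = flat curve with 30 to 70% inhibition, or poor fit; inactive = the rest.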

Tests used:
[1] = antifungal activity on resistant C. albicans strain – Alamar Blue, 48 h, dry powder, dose response (AID 493082); conditions: C. albicans CaCi-8 + fluconazole, Alamar Blue growth, 48 h; at 26 µM (top of the series)
How it was run: (§1)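 Material: fluconazole-resistant Candida albicans strain CaCi-8. Reagent: fluconazole 8 µg/mL. Timing: 48 h compound exposure at 37 °C, 2 h dye step. Measured by: Alamar Blue fluorescence, Ex 544/Em 590 nm. Read-out basis: fungal growth, reduced fluorescence as inhibition.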

[2] = test system: C. albicans CaCi-8 + fluconazole, Alamar Blue growth, 48 h; experiment: as above
How it was run: as §1

SMILES | activity change, negative = inhibition [1] | AC50 [2]
O=C(Cn1nc(-c2ccccc2)c2ccccc21)OC1CCC1 | -21.3% (inactive) | –
COC(=O)Cn1nc(-c2ccccc2)c2ccccc21 | – | 2.33 µM
COC(=O)Cn1nc(-c2ccccc2)c2cccc(C(F)(F)F)c21 | -12% (inactive) | –
O=C1OCCC1n1nc(-c2ccccc2)c2ccccc21 (centres undefined) | -19.7% (inactive) | –
O=C(Cn1c2ccccc2c2nc3n(c(=O)c21)CCS3)N1CCOCC1 | – | 7.67 µM
COC(=O)Cn1nc(-c2ccc(F)cc2)c2ccccc21 | – | 16.1 µM
O=C(Cn1c2ccccc2c2nc3n(c(=O)c21)CCS3)N1CCCC1 | – | 3.83 µM
CCN(CC)C(=O)Cn1c2ccccc2c2nc3n(c(=O)c21)CCS3 | – | 10 µM
O=C(Cn1c2ccc(F)cc2c2nc3n(c(=O)c21)CCS3)N1CCCC1 | – | 0.907 µM
O=C(Cn1c2ccc(F)cc2c2nc3n(c(=O)c21)CCS3)N1CCCCCC1 | 3.17% (inactive) | –
CC1CCN(C(=O)Cn2c3ccccc3c3nc4n(c(=O)c32)CCS4)CC1 | – | 2.06 µM
O=C(Cn1c2ccc(F)cc2c2nc3n(c(=O)c21)CCS3)N1CCCCC1 | 12.2% (inactive) | –
COC(=O)Cn1nc(-c2ccccc2)c2ccc(C(F)(F)F)cc21 | -34.9% (inactive) | –
CCCCn1nc(-c2ccccc2)c2ccccc21 | 19.1% (inactive) | –
COC(=O)Cn1nc(-c2ccccc2C)c2ccccc21 | – | 8.07 µM
COC(=O)Cn1nc(-c2cccc(F)c2)c2ccccc21 | – | 14 µM
O=C(Cn1c2ccccc2c2nc3n(c(=O)c21)CCS3)N1CCCCC1 | – | 4.91 µM
COC(=O)Cn1nc(-c2ccc(C#N)cc2)c2ccccc21 | – | 20 µM
O=C(Cn1c2ccccc2c2ccncc21)N1CCCCC1 | -24.1% (inactive) | –
CCN(CC)C(=O)Cn1c2ccc(F)cc2c2nc3n(c(=O)c21)CCS3 | 24.6% (inactive) | –
COC(=O)Cn1nc(I)c2ccccc21 | – | 18.8 µM
O=C(O)Cn1nc(-c2ccccc2)c2ccccc21 | -8.51% (inactive) | –
COC(=O)C(C)(C)n1nc(-c2ccccc2)c2ccccc21 | -6.76% (inactive) | –
COC(=O)Cn1c(-c2ccccc2)nc2ccccc21 | – | 16.7 µM
